Compound activity from PubChem.
RAM network inh = yeast RAM network inhibition; S. cerevisiae dse1pr::URA3 reporter, 5-FOA growth OD615, 2 d; analog-sensitive cbk1-as2 kinase mutant strain; inhibition, % at 50 µM; 1.8% of 190,000 active; AID 868;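 active = inhibition above a set limit, 3 SD over mean compound inhibition, cut at about 8.4% in these data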;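 note: 0% = DMSO-only wells with no growth and 100% = 10 µM 1-NA-PP1 full growth; inhibition rescues growth on 5-FOA so higher OD means more RAM inhibition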
sdo1 growth = restores growth of sdo1-depleted yeast. S. cerevisiae sdo1-depleted JHY4D growth rescue, OD600 30 h; hits give high values; pdr5 snq2 efflux-pump mutant strain. 0.21% of 140,000 active. z-score at 10 µM;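 active = z-score above 3 at both the 24 hr and the 30 hr optical density reads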;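 note: z-score against mean and SD of all compound wells on the same plate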
Yeast life ext = yeast lifespan extension. S. cerevisiae growth with nicotinamide, OD615; deaD strain in restrictive glucose medium. inhibition of the nicotinamide effect, % at 10 µM. 0.68% of 130,000 active. AID 775;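 active = inhibition above a set limit, placed 3 SD over the median of all compounds, cut at about 26% in these data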;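 note: 0% = nicotinamide-treated wells and 100% = cells grown without nicotinamide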
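Material: Modified budding yeast, DeaD strain | Medium: Restrictive glucose medium | Probe or stimulus: 1.5 mM nicotinamide | Dosing: Single dose 10 µM compound, 0.25% DMSO | Times: 48 h at 30 °C | Technique: OD615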
Yeast growth inh = chemicals that inhibit yeast BB579 growth in restrictive medium (lifespan-shortening candidates); S. cerevisiae BB579 growth, OD615, 48 h; inhibition, % at 10 µM; 0.51% of 140,000 active; AID 804;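 active = inhibition above a set limit, 3 SD over the mean compound inhibition, cut at about 44% in these data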
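System: Saccharomyces cerevisiae DeaD strain BB579, replicative lifespan model yeast | Buffer or medium: Restrictive glucose-based CSMM-D medium | Times: 4 h preincubation and 48 h exposure at 30 °C | Detection: OD615 turbidity measurement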
Active calls of the source: *; x = no result given. Shown are actives, neighbours in structure and some others; about 2.7% of the full set was active somewhere.

SMILES	RAM network inh	sdo1 growth	Yeast life ext	Yeast growth inh
Cc1ccc(-c2cccc(C(=O)NCc3ccccc3)n2)c2ccccc12	10*	-0.18	3	-9
O=C(NCc1ccccc1)C1=C[C@@H](c2ccc(Br)cc2)C[C@@H](OCc2ccc(CO)cc2)O1	8.8*	x	x	x
COc1ccc(-n2c(SCC(=O)N3CCCC3)nc3ccccc3c2=O)cc1	3	x	x	x
COC(=O)Cc1ccc(NC(=S)NCCCN2CCOCC2)cc1	1	x	x	x
Cc1ccc(Nc2nc(N)nc(CSc3nc4ccccc4s3)n2)cc1	9.8*	-1.8	-20	-71
CCc1cccc2c(C(=O)COC(=O)c3ccc([N+](=O)[O-])s3)c[nH]c12	3	-2.1	-9	98*
CN1C(=O)C(C(=O)Nc2ccccc2F)c2ccccc21 (stereo not drawn)	0	-0.03	45*	-14
CC(C)CNC(=O)c1cccc(NC(=O)CSc2ccc(Cl)cc2)c1	9.8*	0.21	10	-46
Cc1ccccc1C(=O)Oc1ccc(Sc2ccc(O)cc2)cc1	11*	-2.7	-14	-80
COc1ccc(-n2c(COc3ccc4c(c3)OCO4)nnc2SCC(=O)O)cc1	5	x	x	x
COc1ccc(S(=O)(=O)Nc2nnc(C(C)(C)C)s2)cc1	-1	-0.26	30	-56
CN(C1CCCCC1)S(=O)(=O)c1ccc(NC(=S)NC(=O)c2cccs2)cc1	3	-0.84	-2	-16
COC(=O)c1cc(OC)c(OC)cc1NC(=S)Nc1cccc(C(C)=O)c1	1	0.57	40*	-20
COc1ccc(C(=O)Nc2ccc(OCc3ccccc3)cc2)cc1[N+](=O)[O-]	1	-0.43	60*	9
COC(=O)C1=C(C(=O)OC)C(c2cc(Cl)ccc2O)c2sc(=O)[nH]c2S1 (stereo not drawn)	1	-1.2	49	-39
Cc1cccc(/C(N)=N/OC(=O)c2ccc(F)cc2)c1	-1	-2.5	-10	95*
CC(C)(C)C(=O)[C@H]1[C@H](c2ccccc2)[C@@]2(N=C(c3ccccc3)OC2=O)C2c3ccccc3C=NN21 (stereo partly drawn)	4	0.33	11	-64
O=S(=O)(c1ccc(F)c(F)c1F)N1CCN(C(=S)NCc2ccccc2)CC1	2	x	x	x
CC(C)CC(=O)/C=C/n1c(=S)oc2ccccc21	2	-0.42	0	-17
CCN1/C(=C\C=C(C(C)=O)C(C)=O)Sc2ccccc21	1	x	x	x
CC(NC(=O)Nc1ccc(Cl)cc1)C(c1cccs1)N1CCOCC1 (stereo not drawn)	0	0.1	-7	49*
Cc1cc(N2CCN(C(=O)c3ccco3)CC2)n2ncnc2n1	1	0.57	x	-18
COCCNC(=O)CN(CC1CCCO1)C(=O)CCC(=O)Nc1ccccn1 (stereo not drawn)	1	-0.18	2	-45
O=C(CSc1oc(-c2cccs2)nc1S(=O)(=O)c1ccc(F)cc1)NCC1CCCO1 (stereo not drawn)	9.1*	0.45	-8	-14
CCCCCCN(C(=O)CCCCCN1C(=O)NC(c2ccc(Cl)cc2)C(C(=O)OCc2ccccc2)=C1C)C(C(=O)NCCCC)c1ccc(OCC(=O)OC)c(C(=O)OC)c1 (stereo not drawn)	10*	-0.18	6	-42
SMILES	RAM network inh	sdo1 growth	Yeast life ext	Yeast growth inh
O=C1/C(=N/n2cnnc2)c2ccccc2N1Cc1ccccc1	3	-0.02	39*	-42
COc1cc2c(cc1[N+](=O)[O-])n(C(C)C)c(=O)n2C(C)C	1	x	x	x
COc1ccc(Oc2nc(SC)nc3ccccc23)cc1	11*	-1	-12	-13
Cc1cccc(NC(=O)/C(C#N)=C\c2cccnc2)c1	1	-0.99	-5	-31
CCOc1ccc(C2SCC(=O)N2c2c(C)n(C)n(-c3ccccc3)c2=O)cc1 (stereo not drawn)	2	0.19	-3	-41
CCOC(=O)Nc1ccc2c(c1)nc(CN1CCCCC1)n2C	2	x	x	x
CCCCCCCOc1ccc(-c2ccc(C#N)cn2)cc1	10*	-0.12	-2	-12
Cc1nc(Nc2ccc(Cl)c(Cl)c2)sc1C(=O)Nc1ccccc1	4	-1.5	0	79*
Cc1nc2ccc(S(=O)(=O)c3ccc4nc(C)[nH]c4c3)cc2[nH]1	1	-0.23	-7	-28
COc1cc(C2Nc3cccc4cccc(c34)N2)ccc1OC(C)=O	4	-0.54	-12	-37
NC(=O)c1ccccc1NC(=O)Nc1cccc2ccccc12	4	x	x	x
C=CCSC1=C(C#N)C(c2ccc(C(C)C)cc2)CC(=O)N1 (stereo not drawn)	0	-1.2	3	-66
COCCn1c(-c2ccc(OC)cc2)nc2ccccc21	0	0.54	-12	-30
CC(C)OCC(O)Cn1c(N2CCCC2)nc2c1c(=O)[nH]c(=O)n2C (stereo not drawn)	0	0.78	-2	12
CC(=NCCc1c(C)[nH]c2ccc(C)cc12)C1=C(O)CC(c2ccccc2)CC1=O (stereo not drawn)	3	-1.1	58*	-12
Cc1ccccc1OCC(=O)Nc1ccccc1-c1ccccc1NC(=O)COc1ccccc1C	9.4*	-0.15	8	-10
Cc1cc(S(=O)(=O)Nc2ccc3ccccc3c2)c(C)s1	9.2*	-1.3	-7	23
COC(=O)c1sc(NC(=O)c2cccc([N+](=O)[O-])c2)c(C(N)=O)c1C	4	0.7	2	-32
CCc1cccc(C)c1NC(=S)NCCc1c(C)[nH]c2ccc(C)cc12	7	-1.8	2	45*
Cc1ccc(Oc2nc(CN3CCOCC3)nc3sc4c(c23)CCC(C)C4)cc1C (stereo not drawn)	1	-1.7	-8	81*
CCOC(=O)c1sc(NC(=O)CSc2nnc(Cc3ccccc3)o2)c(C(=O)OCC)c1C	8.9*	-0.26	-5	-4
CC(C)c1nnc(NC(=O)CSc2nnc(NC(=O)c3c(F)cccc3F)s2)s1	10*	x	x	x
CN(C)C=NC(=O)c1ccc(N2CCN(c3ncc(C(F)(F)F)cc3Cl)CC2)cc1	9.0*	-1.1	-11	9
CCCCOCC(O)CCc1n[nH]c(=S)n1-c1ccccc1 (stereo not drawn)	1	x	x	x
Cc1ccc(-c2nc3sc(C(N)=O)c(N)c3c3c2CCCC3)cc1	-1	-2	-7	46*
SMILES	RAM network inh	sdo1 growth	Yeast life ext	Yeast growth inh
Cc1cc(C(=O)Nc2sc3c(c2C#N)CCCC3)no1	5	-2	-9	-14
CC(=O)Nc1ccc(NC(=O)c2ccc(NS(=O)(=O)c3cc(C(C)(C)C)cc(C)c3C)cc2)cc1	10*	0.37	3	-42
CC(=O)Oc1ccc(-c2cccc(C(=O)OCC(=O)Nc3ccccc3Oc3ccccc3)c2)cc1	6	0.11	-4	-30
COc1cnc(-c2ccccn2)[nH]c1=O	-1	x	x	x
Cc1ccc(S(=O)(=O)NNC(=O)C2COc3ccccc3O2)cc1C (stereo not drawn)	2	x	x	x
CC1CN(c2oc(Cc3cccc4ccccc34)nc2C#N)CC(C)O1 (stereo not drawn)	9.9*	-1	-13	-4
CC(C)(C)c1ccc(OCc2ccc(C(=O)N/N=C3\CC4CC=CC34)cc2)cc1 (stereo not drawn)	-1	-1.1	-3	-19
